The record followed here is ChEMBL document CHEMBL4196162, “Target-Directed Self-Assembly of Homodimeric Drugs Against β-Tryptase” (ACS Med Chem Lett, 2018).

One may read the IC50 as the concentration at which inhibition is half-maximal.

Calls of active or inactive are those of the source. No cut-off for these calls is given here.

The nature of assay [1]: Inhibition of recombinant human lung beta-tryptase using N-tert-butoxycarbonyl-Gln-Ala-Arg-AMC as substrate incubated for 3 hrs followed by substrate addition measured every 30 secs for 15 mins in presence of 10 pM of tryptase. A digest of the protocol: (§1)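 Purified tryptase tested at several enzyme concentrations. IC50 from nonlinear regression with no Hill slope constraint.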

A short description of assay [2]: Inhibition of recombinant human lung beta-tryptase using N-tert-butoxycarbonyl-Gln-Ala-Arg-AMC as substrate incubated for 3 hrs followed by substrate addition measured every 30 secs for 15 mins in presence of 100 pM of tryptase. The procedure, abridged: as §1
A short description of assay [3]: Inhibition of recombinant human lung beta-tryptase using N-tert-butoxycarbonyl-Gln-Ala-Arg-AMC as substrate incubated for 3 hrs followed by substrate addition measured every 30 secs for 15 mins in presence of 1 nM of tryptase. A digest of the protocol: as §1
Assay [4] can be described thus: Inhibition of beta-tryptase in human HMC1 cells assessed as decrease in A23187-induced degranulation in supernatant incubated for 2 hrs followed by A23187 addition measured after 1 hr. The class given is cell-based. A digest of the protocol:
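Cultured HMC1 human mast cells exposed to inhibitor (10 nM to 100 μM) for 2 h, then degranulated with 1 μM A23187 in PBS. After 1 h, supernatant tested for tryptase activity. IC50 and SEM from nonlinear regression with unconstrained Hill slope.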

A short description of assay [5]: Inhibition of beta-tryptase in human HMC1 cells assessed as decrease in A23187-induced degranulation in cell lysates incubated for 2 hrs followed by A23187 addition measured after 1 hr. The class given is cell-based. A digest of the protocol: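 HMC1 human mast cell lysates tested for tryptase activity in the presence of inhibitor. IC50 and SEM from nonlinear regression with unconstrained Hill slope.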

For assay [6], the species on record is Homo sapiens. Put plainly: Reversal inhibition of recombinant human lung beta-tryptase assessed as recovery of enzymatic activity at 10 uM using N-tert-butoxycarbonyl-Gln-Ala-Arg-AMC as substrate measured over 216 hrs.

As for `NCc1cccc(C2CCN(C(=O)c3cccc(NC(=O)C(O)C4(O)CCC4)c3)CC2)c1` (stereo unspecified), the IC50 in assay [1] was determined as 0.64 µM; in assay [2], 0.17 µM; in assay [3], 8.1 µM; in assay [4], 137 µM; in assay [5] it was 21.8 µM. Moreover, in assay [6], the inhibition result was “Active”.
